Where “and” joins values, the source holds several entries; their conditions need not be identical. Equal entries are not always repeated. Where two headings read alike, the source gives them in different places.
Tests used:
[1] = aqueous solution; cited from earlier work
Co-hArgI = target: T1, Co-hArgI (Homo sapiens, UniProt P05089); assay: Inhibition of Co-hArgI by L-Orn and L-Leu; format: biochemical
T1 sequence (P05089 1-322): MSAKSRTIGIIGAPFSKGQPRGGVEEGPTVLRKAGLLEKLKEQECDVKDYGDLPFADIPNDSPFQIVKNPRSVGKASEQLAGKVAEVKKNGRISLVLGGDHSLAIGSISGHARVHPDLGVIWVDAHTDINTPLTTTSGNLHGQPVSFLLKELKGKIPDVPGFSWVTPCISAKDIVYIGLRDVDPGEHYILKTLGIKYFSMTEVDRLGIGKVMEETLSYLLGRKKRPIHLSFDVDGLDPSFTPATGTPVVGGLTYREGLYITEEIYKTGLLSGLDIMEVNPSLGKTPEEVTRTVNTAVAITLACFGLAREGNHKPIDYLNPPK

hArgII = conditions: cited from earlier work
Mn-hArgI = target: T2, Mn-hArgI (Homo sapiens, UniProt P05089); assay: Inhibition of Mn-hArgI by L-Orn and L-Leu; format: biochemical
T2 sequence (P05089 1-322): T1 sequence (P05089 1-322)

rat Arginase I = rat Arginase I at pH 9.0; cited from earlier work
melanoma cell line A375 = conditions: for IC50: A375 melanoma cells, MTT
[2] = Serum stability in pooled human serum; format: in vitro ADME; conditions: 1 μM enzyme, 37 °C
Summary of the method: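 Purified His-tagged hArgI (E. coli BL21, IMAC, metal-loaded with 10 mM CoCl2 or MnSO4, 15 min at 50–55 °C) added at 1 µM to pooled human serum at 37 °C. Aliquots taken at time points and tested in triplicate for hydrolysis of 1 mM L-Arg. Rate versus time fitted to a single exponential or a biphasic decay model to give t1/2.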

[3] = Steady-state kinetics of L-Arg hydrolysis by purified hArgI; format: biochemical; conditions: for kcat: hydrolysis of L-Arg, 100 mM Hepes buffer; for Fold change KM L-Arg: pH 7.4 vs pH 8.5; for Km: read-out: KM L-Arg
Summary of the method: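 His6-TEV-tagged human ArgI expressed in E. coli BL21 and IMAC-purified. Loaded with 10 mM CoCl2 or MnSO4 (15 min, 50–55 °C), then exchanged into 100 mM HEPES/10% glycerol, pH 7.4. Concentration taken from A280 in 6 M guanidinium. Enzyme-started reactions quenched with 12 N HCl after 30 s. Urea derivatised with DAMO/thiosemicarbazide/Fe3+ (COLDER) by 15 min boiling, read at A530 with L-Arg blanks. At least triplicate; Michaelis–Menten fit.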

[4] = pH rate dependence of manganese and cobalt arginase; format: biochemical; conditions: for apparent pKa of kcat vs pH (one-pKa model) / apparent pKa of 1/KM vs pH, lower pKa / apparent pKa of 1/KM vs pH, upper pKa: 37 °C; for apparent pKa of kcat vs pH (one-pKa model): Co-hArgI value tentative; for apparent pKa of 1/KM vs pH, lower pKa / apparent pKa of 1/KM vs pH, upper pKa: bell shaped curve; for ascending limb pKa of kcat/KM vs pH (fit) / descending limb pKa of kcat/KM vs pH (fit): two pKa Henderson-Hasselbach model
Summary of the method: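 Mn- or Co-substituted enzyme assayed at 37 °C, at least in triplicate, in 100 mM buffers: acetate (pH 5–5.5), MES (6–6.5), HEPES (7–7.8), Tris (8–9), Capso (9–10.5). L-Arg ranged 30 µM–80 mM depending on pH. Michaelis–Menten fits gave kcat and KM. kcat/KM versus pH fitted to a Henderson–Hasselbalch form for ascending and descending pKa, with Segel correction. Log kcat and 1/KM plotted versus pH.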

[5] = Thermal denaturation by circular dichroism; format: physicochemical; conditions: 100 mM phosphate buffer, pH 7.4, θ222
Summary of the method: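 Co-substituted enzyme at 6 µM in 100 mM phosphate, pH 7.4. Molar ellipticity at 222 nm monitored from 25 to 90 °C. Fraction denatured calculated as the ratio to the ellipticity of fully unfolded protein. Data fitted to a modified logistic equation for the transition midpoint.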

[6] = Kinetics of deactivation in HEPES buffer with added Co^2+; format: physicochemical; conditions: 100 mM HEPES, pH 7.4, 37 °C, in the presence of 500 μM Co^2+
[7] = test system: hepatocellular carcinoma cell line, Hep3b; assay: In vitro cytotoxicity; format: cell-based, human
[8] = rat enzyme; cited from earlier work
[9] = cited from earlier work

Molecule: NC(N)=NCCN1CCNCCNCCNCC1.[Zn+2]
- apparent pKa of guanidinium deprotonation [1]: 5.9

Molecule: CC(C)C[C@H](N)C(=O)O [L-Leu, L-Leucine]
- Ki (Co-hArgI; Ki L-Leu, pH 7.4): 480 ± 50 µM
- Ki (Co-hArgI; Ki L-Leu, pH 8.5): 1300 µM
- Fold change Ki L-Leu (Co-hArgI; pH 7.4 vs pH 8.5): (2.7) fold
- Ki (hArgII): 1000 ± 100 µM
- Ki (Mn-hArgI; Ki L-Leu, pH 7.4): 390 ± 40 µM
- Ki (Mn-hArgI; Ki L-Leu, pH 8.5): 640 ± 40 µM
- Fold change Ki L-Leu (Mn-hArgI; pH 7.4 vs pH 8.5): (1.6) fold

Molecule: NCCCC[C@H](N)C(=O)O [L-Lys]
- Ki (rat Arginase I): 900 µM

Molecule: NCCC[C@H](N)C(=O)O [L-Orn, L-Ornithine]
- Ki (Co-hArgI; read-out: Ki L-Orn, pH 7.4): 76 ± 16 µM
- Ki (Co-hArgI; read-out: Ki L-Orn, pH 8.5): 50 ± 7 µM
- Ki (Co-hArgI; read-out: Ki L-Orn, pH 8.5, 37 °C): 64 ± 9 µM
- Ki (Mn-hArgI; read-out: Ki L-Orn, pH 7.4): 2400 µM
- Ki (Mn-hArgI; read-out: Ki L-Orn, pH 8.5): 530 ± 60 µM

B1: Mn-hArgI: recombinant human Arginase I with the native di-nuclear Mn^2+ cofactor (protein, UniProt P05089 1-322, looked up)
Arginase-1: T1 sequence (P05089 1-322)
modifications: Mn2+ cofactor
- IC50 (melanoma cell line A375): 0.0041 ± 0.0001 µM
- t½ of activity (single exponential loss) [2]: 4.8 ± 0.8 h
- kcat ([3]; pH 7.4, 37 °C): 300 ± 12 s⁻¹ and 300 s⁻¹
- Fold change KM L-Arg [3]: (1. 4) fold
- Km ([3]; pH 7.4, 37 °C, listed as Mn-ArgI): 2330 µM
- Km ([3]; pH 8.5): 1600 µM
- apparent pKa of kcat vs pH (one-pKa model) [4]: 8.1 ± 0.05
- apparent pKa of 1/KM vs pH, lower pKa [4]: 7.1 ± 0.1 and 7.1
- apparent pKa of 1/KM vs pH, upper pKa [4]: 10.7 ± 0.3 and 10.7
- fold increase of rate (kcat) with pH ([4]; over the pH range studied (log slope = 0.5)): more than 30 fold
- log kcat slope ([4]; pH 6 to pH 8.5): 0.5
- ascending limb pKa of kcat/KM vs pH (fit) [4]: 8.4 ± 0.1
- descending limb pKa of kcat/KM vs pH (fit) [4]: 11.0 ± 0.1

B2: Co-hArgI: Co^2+ substituted human Arginase I, recombinant, His6-tagged, expressed in E. coli (protein, UniProt P05089 1-322, looked up)
Arginase-1: T1 sequence (P05089 1-322)
modifications: Co2+ substituted; His6 tag
- TM (mid-point temperature for unfolding) [5]: 74 °C
- fold increase in cytotoxicity vs Mn-hArgI (melanoma cell line A375): ~ 13 fold
- IC50 (melanoma cell line A375): 0.00032 ± 6e-05 µM
- t½ of activity (monophasic sigmoidal loss) [6]: 45 ± 2 h
- fold lower IC50 than Mn-hArgI ([7]; Hep3b): 15 fold
- fold lower IC50 value ([7]; human hepatocellular carcinoma and melanoma cell lines): 12-15 fold
- kcat ([3]; pH 7.4, 37 °C): 240 ± 14 s⁻¹ and 240 s⁻¹
- Fold change KM L-Arg [3]: (1.4) fold
- Km ([3]; pH 7.4, 37 °C): 190 ± 40 µM
- Km ([3]; pH 8.5): 140 ± 10 µM
- apparent pKa of kcat vs pH (one-pKa model) [4]: 5.2 ± 0.1
- apparent pKa of 1/KM vs pH, lower pKa [4]: 7.2 ± 0.1
- apparent pKa of 1/KM vs pH, upper pKa [4]: 9.7 ± 0.1 and 9.7
- log kcat slope ([4]; pH 5 - 6): 0.43
- log kcat slope ([4]; pH 6 – 10.5): ~ 0.03 and 0.03
- ascending limb pKa of kcat/KM vs pH (fit) [4]: 7.4 ± 0.1
- descending limb pKa of kcat/KM vs pH (fit) [4]: 10.0 ± 0.1

B3: rat Mn-ArgI: rat Arginase I with Mn^2+, literature comparator (protein, UniProt P07824 1-323, looked up)
Arginase-1: MSSKPKPIEIIGAPFSKGQPRGGVEKGPAALRKAGLVEKLKETEYNVRDHGDLAFVDVPNDSPFQIVKNPRSVGKANEQLAAVVAETQKNGTISVVLGGDHSMAIGSISGHARVHPDLCVIWVDAHTDINTPLTTSSGNLHGQPVAFLLKELKGKFPDVPGFSWVTPCISAKDIVYIGLRDVDPGEHYIIKTLGIKYFSMTEVDKLGIGKVMEETFSYLLGRKKRPIHLSFDVDGLDPVFTPATGTPVVGGLSYREGLYITEEIYKTGLLSGLDIMEVNPTLGKTPEEVTRTVNTAVALTLSCFGTKREGNHKPETDYLKPPK
modifications: Mn2+ cofactor
- TM [8]: 75 °C

B4: bovine carboxypeptidase A: bovine carboxypeptidase A with Mn^2+ or Co^2+ as cofactor (protein, UniProt P00730 111-419, looked up)
Carboxypeptidase A1: ARSTNTFNYATYHTLDEIYDFMDLLVAEHPQLVSKLQIGRSYEGRPIYVLKFSTGGSNRPAIWIDLGIHSREWITQATGVWFAKKFTEDYGQDPSFTAILDSMDIFLEIVTNPDGFAFTHSQNRLWRKTRSVTSSSLCVGVDANRNWDAGFGKAGASSSPCSETYHGKYANSEVEVKSIVDFVKDHGNFKAFLSIHSYSQLLLYPYGYTTQSIPDKTELNQVAKSAVEALKSLYGTSYKYGSIITTIYQASGGSIDWSYNQGIKYSFTFELRDTGRYGFLLPASQIIPTAQETWLGVLTIMEHTLNNLY
modifications: Mn2+ or Co2+ cofactor
- acidic limb kinetic pKa ([9]; Co^2+ substitution): 5.3
- acidic limb kinetic pKa ([9]; Mn^2+ as a cofactor): 6.4

B5: metallo-β-lactamase from B. cereus: metallo-β-lactamase from B. cereus with Mn^2+ or Co^2+ cofactor (protein, UniProt P04190 31-257, looked up)
Metallo-beta-lactamase type 2: SQKVEKTVIKNETGTISISQLNKNVWVHTELGSFNGEAVPSNGLVLNTSKGLVLVDSSWDDKLTKELIEMVEKKFQKRVTDVIITHAHADRIGGIKTLKERGIKAHSTALTAELAKKNGYEEPLGDLQTVTNLKFGNMKVETFYPGKGHTEDNIVVWLPQYNILVGGCLVKSTSAKDLGNVADAYVNEWSTSIENVLKRYRNINAVVPGHGEVGDKGLLLHTLDLLK
modifications: Mn2+ or Co2+ cofactor
- pKa ([9]; Co^2+ as the cofactor): 6.9
- pKa ([9]; with Mn^2+): 8.4
